Consider 36 sequences from the array DNA melting data of Ke et al. (doi:10.1101/2024.01.08.574731).

Data set [1] is described as follows: folding enthalpy; higher = less favourable; fluorescence melt of hairpins on a sequencing array, two-state fit. The conditions noted are these: sodium 0.088 M. The method in brief:
(§1)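 Two-state fits, bootstrapped, provided melting temperature and folding enthalpy from Cy3 fluorescence normalised to pre-quench Cy3 and to control constructs. Library hairpins with annealed Cy3 and quencher oligos were imaged on a sequenced MiSeq flow cell in 50 mM Na-HEPES pH 8.0, 25 mM NaCl, at 2.5 °C intervals up to 60 °C. Four replicates were combined with inverse-variance weighting. A 9.35 °C upward shift was applied to fitted temperatures to match UV melts.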

A short description of data set [2]: melting temperature; fluorescence melt of hairpins on a sequencing array, two-state fit, raised by 9.35 °C to match UV melts. The note with it: sodium 0.088 M. In short, it runs like this:
as §1

Turning to GTGGACCGAAAGGTCAC (((.(((....)))))), in data set [1], the folding enthalpy is -10.4 kcal/mol. In data set [2], the Tm came to 53.7 °C.

Consider GTGGACCGAAAGGTGCAC (((.(((....))).))), for which the folding enthalpy in data set [1] is -24.7 kcal/mol. For the same sequence, in data set [2], the Tm was determined as 67.3 °C.

GTGGACGAAAGTCAACAC ((((((....)))..))): in data set [1], the folding enthalpy is -15.3 kcal/mol. Further, the Tm in data set [2] turned out to be 45.9 °C.

Regarding GTGGACGAAAGTCACAC ((((((....))).))), in data set [1], the folding enthalpy was -20.9 kcal/mol. In data set [2], the Tm was determined as 50 °C.

As for GTGGACGAAAGTCGCCAC ((((((....)))..))), in data set [1], the folding enthalpy is -18 kcal/mol. In data set [2], the Tm was 43 °C.

As to GTGGACGAAAGTCGTCAC ((((((....)))..))), the folding enthalpy in data set [1] was -16.3 kcal/mol. The Tm in data set [2] was 40.1 °C.

For the sequence GTGGACGAAAGTCTACAC ((((((....)))..))), in data set [1], the folding enthalpy is -16.3 kcal/mol. In data set [2], the Tm was found to be 51.2 °C.

With GTGGACGAAAGTCTCCAC ((((((....)))..))), in data set [1], the folding enthalpy was -17.2 kcal/mol. In addition, in data set [2], the Tm was found to be 38.8 °C.

Take GTGGACGGAAACGTCCGC (.(((((....))))).): the folding enthalpy in data set [1] is -18.4 kcal/mol. Further, in data set [2], the Tm was 62 °C.

As to GTGGACGGAAACGTTCAC (((.(((....))).))), the folding enthalpy in data set [1] is -42.2 kcal/mol. The Tm in data set [2] was found to be 55 °C.

With GTGGAGAAATCCAC (((((....))))), the folding enthalpy in data set [1] is -25.7 kcal/mol. Moreover, in data set [2], the Tm is 49.3 °C.

Consider GTGGAGGGAAACCTCTGC (..((((....))))..), for which, in data set [1], the folding enthalpy is -19.2 kcal/mol. For the same sequence, the Tm in data set [2] came out at 37.6 °C.

Regarding GTGGATGCGAAAGCACAC (((..(((....)))))), in data set [1], the folding enthalpy is -17.9 kcal/mol. Further, the Tm in data set [2] amounted to 45.4 °C.

Consider GTGGATGGAAACGTTCAC (((.(.(....).).))), for which the folding enthalpy in data set [1] is -16.7 kcal/mol. The Tm in data set [2] was 32.4 °C.

On to GTGGCACGAAAGTGTCAC (((.(((....))).))), for which the folding enthalpy in data set [1] is -42 kcal/mol. Besides, the Tm in data set [2] came to 67.2 °C.

With GTGGCAGGAAACCACCAC ((((..(....)..)))), the folding enthalpy in data set [1] was -22.5 kcal/mol. For the same sequence, in data set [2], the Tm stood at 35 °C.

With GTGGCAGGAAACTACCAC ((((.((....)).)))), the folding enthalpy in data set [1] is -34.2 kcal/mol. For the same sequence, the Tm in data set [2] stood at 44.6 °C.

In the case of GTGGCCACGAAAGTGCAC (((..(((....)))))), in data set [1], the folding enthalpy is -12.5 kcal/mol. Besides, the Tm in data set [2] amounted to 38.1 °C.

As for GTGGCCCCGAAAGGGCAC (((..(((....)))))), the folding enthalpy in data set [1] was -15 kcal/mol. In data set [2], the Tm turned out to be 57.5 °C.

On to GTGGCCGAAAGGCGCAC ((((((....))).))), for which the folding enthalpy in data set [1] is -13.9 kcal/mol. In addition, the Tm in data set [2] was determined as 56.3 °C.

Consider GTGGCCGAAAGGCGTCAC ((((((....)))..))), for which, in data set [1], the folding enthalpy was -12.2 kcal/mol. Moreover, in data set [2], the Tm stood at 43.5 °C.

Consider GTGGCCGGAAACGGCTAC ((.((((....)))).)), for which, in data set [1], the folding enthalpy was -20.4 kcal/mol. In data set [2], the Tm was found to be 60.3 °C.

As for GTGGCCGGAAACGGTCAC (((.(((....))).))), the folding enthalpy in data set [1] is -37.2 kcal/mol. In data set [2], the Tm came out at 66.1 °C.

For GTGGCCGGAAACGGTCGC (.(.(((....))).).), the folding enthalpy in data set [1] was -39.5 kcal/mol. Besides, the Tm in data set [2] worked out at 53.4 °C.

Regarding GTGGCGACGAAAGTCCAC (((..(((....)))))), the folding enthalpy in data set [1] is -17.3 kcal/mol. Also, the Tm in data set [2] worked out at 42.8 °C.

Turning to GTGGCGGGAAACCGCCGC (.(((((....))))).), the folding enthalpy in data set [1] was -14.9 kcal/mol. Moreover, in data set [2], the Tm was 66.6 °C.

As to GTGGCGGGAAACCGTCAC (((.(((....))).))), the folding enthalpy in data set [1] is -40.6 kcal/mol. Further, in data set [2], the Tm was 63.5 °C.

In the case of GTGGCTCGAAAGAGTCAC (((.(((....))).))), the folding enthalpy in data set [1] was -49.6 kcal/mol. In data set [2], the Tm was 63.8 °C.

Turning to GTGGGACGAAAGTCACAC (((.(((....))).))), in data set [1], the folding enthalpy was -29.6 kcal/mol. Also, in data set [2], the Tm stood at 68.9 °C.

For the sequence GTGGGAGGAAACTTCCGC (.((.((....)).)).), the folding enthalpy in data set [1] is -23.9 kcal/mol. Moreover, the Tm in data set [2] came out at 40.6 °C.

Turning to GTGGGCCGAAAGGCCAC (((.(((....)))))), in data set [1], the folding enthalpy was -10.7 kcal/mol. In addition, the Tm in data set [2] was determined as 64.9 °C.

Take GTGGGCGAAAGCCGACAC ((((((....)))..))): the folding enthalpy in data set [1] is -13.6 kcal/mol. Besides, the Tm in data set [2] came to 53.8 °C.

For GTGGGCGAAAGCCTACAC ((((((....)))..))), in data set [1], the folding enthalpy is -11.9 kcal/mol. Also, in data set [2], the Tm stood at 55.1 °C.

Turning to GTGGGCGAAAGCCTCCAC ((((((....)))..))), the folding enthalpy in data set [1] was -11.7 kcal/mol. Moreover, the Tm in data set [2] was 37.6 °C.

As for GTGGGCGAAAGCCTTCAC ((((((....)))..))), in data set [1], the folding enthalpy is -12.7 kcal/mol. In data set [2], the Tm came out at 33.1 °C.

With GTGGGGAAACCCAC (((((....))))), the folding enthalpy in data set [1] was -25.7 kcal/mol. In data set [2], the Tm is 62 °C.
